Source: PubChem (several laboratories)
Sampled rows, rich in hits. Any-hit rate of the full collection: about 11%.
Diaphorase inh: counter-screen for diaphorase-based assays: diaphorase inhibitors and chemical oxidizers; diaphorase resazurin-to-resorufin fluorescence, NADH, 16 min; bacterial (C. kluyveri) enzyme, not human; inhibition, % at 20 µM; 190,000 compounds, 0.69% hits; AID 1217;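 active = primary screen inhibition at 20 µM above a set limit, cut at about 50% in these data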
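Assay system: diaphorase enzyme from Clostridium kluyveri. Quantity: enzyme working solution with 0.14 U/mL diaphorase. Schedule: reaction incubation of 16 min at room temperature. Technique: resorufin fluorescence, excitation 544 nm, emission 590 nm. Controls: No-NADH positive control and DMSO neutral control.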
Diaph act CS: diaphorase activation or chemical reduction counter-screen; Diaphorase/resazurin coupled assay, resorufin fluorescence, 16 min; hits give high values; 1 = vehicle wells, 0 = NADH-free wells; activation factor at 20 µM; 190,000 compounds, 0.005% hits; AID 1229;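 active = diaphorase activity raised at least twofold by the compound at 20 µM; inactive = activation factor below 2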
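Assay system: bacterial diaphorase enzyme (C. kluyveri) / Input: enzyme 0.07 U/mL final / Medium: 50 mM HEPES pH 7.4 with 4.542 mM MgCl2, 0.005% Tween 20 / Doses: single compound dose of 20 µM, 1% DMSO final / Incubation: 16 min enzyme reaction, ambient temperature / Signal: fluorescence, excitation 544 nm and emission 590 nm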
G6PDH CS: inhibits Leuconostoc G6PDH, flagging false hits in G6PDH-based assays; Purified L. mesenteroides G6PDH, diaphorase/resazurin coupled fluorescence, 45 min; inhibition, % at 5 µM; 200,000 compounds, 0.12% hits
WT yeast gro inh: growth inhibition of WT yeast, mitochondrial fusion screen. inhibition, % at 10 µM. 190,000 compounds, 2.1% hits. mitochondrial fusion phenotypic screen, WT strain; in the data active = inhibition above about 58%; tested in S. cerevisiae
L major viab: inhibitors of Leishmania major promastigote growth; Leishmania major promastigotes, resazurin fluorescence viability; inhibition, % at 10 µM; 200,000 compounds, 9% hits; AID 1063;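 also: promastigotes grown with compound for 44 hours at 28 °C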
Each line names hits and unclear results; the compound was inactive in the other large screens. Rule as the data show it, unless noted: active = inhibition above about 50%; inactive = the rest.

CCOc1ccc(/C=C/C(=O)c2ccccc2)cc1OC	L major viab 99
Cc1ccc(NC(=O)CN2C(=O)S/C(=C\c3ccc(-c4cccc(C(=O)O)c4C)o3)C2=O)cc1	none
COc1cc2[nH]c(=S)nc(NC3CCCCCC3)c2cc1OC	Diaphorase inh 75
Cc1cc(Nc2nc3ccccc3nc2Cl)n(-c2ccccc2C)n1	WT yeast gro inh 63.5
CC1=NN(c2ccc(C)cc2C)C(=O)C1C(c1cccc(O)c1)C1C(=O)N(c2ccc(C)cc2C)N=C1C (centres undefined)	L major viab 56
CN(c1ccccc1)S(=O)(=O)c1ccc(C(=O)Nc2nnc(-c3ccc(F)cc3)o2)cc1	none
O=C(NC1CC1)C1CCN(C2CCN(C(=O)c3ccc4cccc(F)c4n3)CC2)CC1	none
S=C(NCCN1CCOCC1)Nc1ccc(Cl)cc1	none
COc1ccccc1NCC(O)Cn1c2ccccc2c2ccccc21 (centres undefined)	none
O=C(NC(=S)NNC(=O)c1cc2ccccc2cc1O)c1ccco1	L major viab 76.3
Cc1cnc(CN2CCc3c([nH]c4ccccc34)C2C2CCCCC2)[nH]1 (centres undefined)	L major viab 54
O=C(CN1CCN(S(=O)(=O)c2cc(Cl)ccc2Cl)CC1)Nc1ccc2c(c1)OCCO2	none
COc1ccc(CC(=O)N2CCN=C2SCc2ccc([N+](=O)[O-])cc2)cc1	L major viab 76
CCN(c1ccccc1)S(=O)(=O)c1ccc(OC)c(NC(=O)c2cccs2)c1	L major viab 96
O=C(OCCN1CCOCC1)C(c1ccccc1)c1ccccc1	none
CCC(=O)NC(=S)Nc1ccc(NC(=O)c2cccc([N+](=O)[O-])c2C)cc1	L major viab 58
CCCCN(C)S(=O)(=O)c1ccc(C(=O)Nc2nnc(-c3ccco3)o2)cc1	L major viab 96
CN(CCCC(=O)NCc1ccco1)S(=O)(=O)c1ccccc1	WT yeast gro inh 60
CCCc1cc(-c2nc(-c3ccc(Cl)cc3)cs2)ccn1	WT yeast gro inh 78
CCN(CC)S(=O)(=O)c1ccc(N2CCOCC2)c(NC(=O)CCC2CCCCC2)c1	none
O=C(c1ccc(COc2ccc(Cl)cc2)o1)N1CCN(Cc2ccc3c(c2)OCO3)CC1	WT yeast gro inh 76
Cc1cccc(C)c1NC(=S)N1CCCN(Cc2ccc(F)cc2)C1	L major viab 73
CCCCOC(=O)/C(=C\c1ccc([N+](=O)[O-])o1)NC(=O)c1ccccc1	L major viab 83
CCOC(=O)c1cnc2ccc(OCC)cc2c1N(C)Cc1ccccc1	L major viab 98.3
COc1cc2c(cc1NC(=O)CSc1ccccc1)oc1ccccc12	none
Cc1cc(C)c(C#N)c(SC(F)F)n1	none
Cc1nn(C(C)C(=O)NCc2ccco2)c(C)c1[N+](=O)[O-] (centres undefined)	none
CC(=O)n1cc([C@@H]2C=C(C(=O)Nc3ccccc3)O[C@H](OCc3ccc(CO)cc3)C2)c2ccccc21	Diaphorase inh 51
O=C(Cc1cccs1)NCc1ccc(F)cc1	none
N#Cc1ccc(Oc2nc(Nc3ccc(F)cc3)nc(N3CCCC3)n2)cc1	none
O=C(O)c1ccc(-n2cccn2)nc1	none
O=C(COC(=O)CNC(=O)c1ccc(Cl)cc1Cl)Nc1ccc(N2CCOCC2)cc1	none
Cn1c(-c2sc3cc(C(F)(F)F)cnc3c2-c2cccs2)n[nH]c1=S	WT yeast gro inh 65
Cc1cc(C)nc(SCc2cc(=O)c(OC(=O)c3ccc(S(=O)(=O)N4CCCC4)cc3)co2)n1	none
COc1ccc(/C(N)=N/O)cc1O	none
COc1ccccc1NS(=O)(=O)c1cccc(NC(=O)c2sc3ccccc3c2Cl)c1	L major viab 95
O=C(NCCNC(=O)c1ccc([N+](=O)[O-])cc1)c1ccncc1	none
Cc1ccc(Nc2nc(-c3ccc(O)c(O)c3)cs2)nc1	Diaphorase inh 83, L major viab 99
CCOC(=O)CC(NS(=O)(=O)c1ccc(NC(C)=O)cc1)c1ccc(OCC)cc1 (centres undefined)	none
CCc1ccccc1NC(=O)/C(=C/c1ccco1)c1ccccc1	WT yeast gro inh 59
O=C(COC(=O)[C@H](Cc1c[nH]c2ccccc12)NC(=O)c1ccc(Cl)cc1)Nc1ccc2c(c1)OCO2	L major viab 100
O=C1/C(=C/c2ccc(N3CCOCC3)o2)SC(=Nc2ccccc2)N1CCc1c[nH]c2ccccc12	L major viab 100
